The text below walks through data of PubChem BioAssay AID624466 (The Scripps Research Institute Molecular Screening Center, 2012).

Screen size: about 360,000 compounds; about 5,400 (1.5%) were called active. The sample holds actives, similar compounds and a random draw of the others, so the mix is not that of the screen. Values without a mark were called inactive.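 How the source made its calls: active means inhibition above a per-plate cutoff, the mean inhibition of test compounds on that plate plus 3 SD (cut at about 49% in these data); inactive means the rest.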

Chain of Trace amine-associated receptor 1 (Homo sapiens) (Q96RJ0 whole entry, looked up): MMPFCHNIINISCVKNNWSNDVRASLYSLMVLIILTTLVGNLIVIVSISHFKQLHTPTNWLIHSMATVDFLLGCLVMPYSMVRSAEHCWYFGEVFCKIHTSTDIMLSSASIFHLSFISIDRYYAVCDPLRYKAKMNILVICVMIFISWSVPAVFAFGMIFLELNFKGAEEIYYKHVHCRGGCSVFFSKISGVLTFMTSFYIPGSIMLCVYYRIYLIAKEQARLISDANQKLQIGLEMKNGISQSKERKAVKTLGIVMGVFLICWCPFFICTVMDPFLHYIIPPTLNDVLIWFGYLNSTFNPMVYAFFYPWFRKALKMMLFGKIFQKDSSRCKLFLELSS

This test addresses Trace amine-associated receptor 1 (Homo sapiens) (UniProt Q96RJ0). Put plainly: blockers of beta-PEA-driven TAAR1 calcium signal – Fluo-8 calcium fluorescence, CHO RD-HGA16 cells, primary screen (AID 624466).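 Further: 0% = DMSO plus EC80 beta-PEA response and 100% = DMSO alone without agonist.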 To be noted: CHO RD-HGA16 TAAR1, Fluo-8 calcium fluorescence, antagonist; at 3 µM; hits give high values. Summed up: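 test system = CHO RD-HGA16 cells bearing hTAAR1 | replication = singlicate | controls = DMSO-only wells and EC80 β-PEA-stimulated wells | reagent = EC80 β-phenethylamine stimulus | read-out basis = percent inhibition of PEA-evoked calcium signal, max/basal emission ratio | schedule = seeding 17-24 h prior, 75-min 37 °C, 30-min RT dye loading | signal = kinetic Fluo-8 calcium fluorescence measurement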
With `CSC(=S)N/N=C/c1c[nH]c2ccccc12`, the inhibition was 88.6% (active).

Turning to `CC(C)CNC(=S)Nc1ccc(F)cc1`, the inhibition was 5.98%.

As to `COc1ccc(C(=O)Nc2cc(S(=O)(=O)N3CCCC3)ccc2Cl)cc1`, the inhibition is 2.12%.

On to `Cc1cc(Cl)ccc1OCCCC(=O)NCc1ccncc1`, for which the inhibition is 3.15%.

As to `O=S(=O)(NCc1ccco1)c1cnc(Cl)c(Cl)c1`, the inhibition was -4.49%.

As to `CCOc1cc(-c2nc3cc(C)ccn3c2NCC2CCCO2)ccc1O` (stereo unspecified), the inhibition was 24.7%.

As for `Nc1ncnc2c1ncn2[C@@H]1O[C@H](C(=O)N[C@@H](CCc2ccccc2)C(=O)N2CCCN(Cc3cccs3)CC2)[C@@H](O)[C@H]1O`, the inhibition is 3.27%.

As for `CCCCNC(=O)CSc1nc2ccc(NC(=O)CSc3nnc(COc4ccccc4C)n3C)cc2s1`, the inhibition was 23.6%.

As for `Cc1cc(Cl)c(S(=O)(=O)NCc2cccnc2)cc1OCC(N)=O`, the inhibition is -0.54%.

With `Cc1ccc(Cn2cc(CN3CC(N4CCN(C)CC4)CS3(=O)=O)nn2)cc1` (stereo unspecified), the inhibition was -10.1%.

`Nc1c(C(=O)Nc2ccc3c(c2)OCCO3)nnn1Cc1ccccc1`: the inhibition was 10.6%.

Regarding `Cc1nc2ccccc2n1C(=O)N1CCOCC1`, the inhibition is 12.8%.

Take `COc1ccc(NC(=O)C2=CC(c3ccc(OC)c(OC)c3)=NS(=O)(=O)N2C)cc1`: the inhibition is 52.3% (active).

For the molecule `Cc1nc2ccccc2n1CC(=O)N/N=C/c1cccs1`, the inhibition is 56.9% (active).

Consider `CCCCn1c(SCC(=O)N2CCCC2=O)nc2cc(S(N)(=O)=O)ccc21`, for which the inhibition was -16.1%.

For the molecule `Cc1ccc(SCc2c(C(=O)N/N=C/c3cccnc3)nnn2-c2nonc2N)cc1`, the inhibition was 63.7% (active).

In the case of `O=S1(=O)CCO[C@H]2Cc3ccccc3[C@H]2N1Cc1ccccc1`, the inhibition was 9.98%.

Turning to `O=C1CCC/C=C/C[C@@H](CC(=O)N(CCO)Cc2ccccc2)C(=O)NC[C@H](c2ccccc2)O1`, the inhibition is -5.27%.

As for `CCC(c1nnnn1Cc1ccco1)N(CCc1ccccc1)Cc1cc2ccc(OC)cc2[nH]c1=O` (stereo unspecified), the inhibition is 85.2% (active).

As to `CCC(C(=O)OCC(=O)Nc1c(Cl)cc(Cl)cc1Cl)c1ccccc1` (stereo unspecified), the inhibition is 15.1%.

For `CC1Cc2[nH][nH]c(=O)c2C(C2CCCC2)O1` (stereo unspecified), the inhibition is 2.81%.

`COc1cc(/C=C2/C(=O)ON=C2C)ccc1OCc1ccccc1F`: the inhibition is 51.4% (active).

Take `O=C(COC(=O)c1c2c(nc3ccccc13)CCCC2)c1ccc(Br)s1`: the inhibition was 49% (active).

Regarding `Cc1cc(Cl)ccc1OCCCC(=O)NCc1ccccn1`, the inhibition is 2.84%.

As for `CC(=O)OCC1(O)CC23CCC4c5ccoc5CCC4(C)C2CCC1C3` (stereo unspecified), the inhibition was 13.6%.

As for `CCN1CCc2c(C#N)c(NCc3ccccc3)nc(NCCO)c2C1`, the inhibition is 106% (active).

With `C/C(=N/Nc1ccc(Cl)cc1)c1cnnc(-c2ccccc2)n1`, the inhibition is 8.2%.

As to `Cc1cc(Cl)ccc1OCCCC(=O)Nc1cccc(-n2cnnn2)c1`, the inhibition was 53% (active).

`O=C(NNC(=S)NCc1ccccc1)c1ccc(OC(F)F)cc1`: the inhibition was -12.5%.

Consider `COc1ccc(OC)c(Nc2nc3ccccc3n3cnnc23)c1`, for which the inhibition was -3.9%.

Regarding `COc1ccc2sc(-c3ccc(S(C)(=O)=O)cc3)c(C#Cc3cncn3C)c2c1`, the inhibition was 47.9%.

For `COC(=O)c1cc(OC)c(OC)cc1NC(=O)CSc1ccc(C)cc1`, the inhibition was -0.75%.

Consider `COc1ccc(C(=O)Nc2nc(-c3ccc(S(=O)(=O)N4CCOCC4)cc3)cs2)cc1`, for which the inhibition was 60.4% (active).

With `NCCCNC(=S)NCCCN(Cc1ccc(Cl)cc1)c1ccc(Br)cn1`, the inhibition is 0.12%.

In the case of `Cc1cc(/C=N/NC(N)=O)c(C)n1C1CCCCC1`, the inhibition was -23.7%.

In the case of `Cc1ccc(-c2c(N)nc3ncccn23)cc1`, the inhibition was -8.72%.

Turning to `CC1CN(S(=O)(=O)c2ccc(C(=O)Nc3sccc3C(N)=O)cc2)CC(C)O1` (stereo unspecified), the inhibition is 9.54%.

With `COc1ccc(/C=C/C(=O)Nc2ccc(C34CC5CC(CC(O)(C5)C3)C4)cc2)cc1OC`, the inhibition was 71.5% (active).

As for `Clc1cccc2c1C1CC2CCN1Cc1ccccc1` (stereo unspecified), the inhibition is -3.53%.

As to `Cc1cccc(C(=O)OCC(=O)Nc2sccc2C(N)=O)c1C`, the inhibition is -21.5%.

As for `O=C(NCCN1C(=O)S/C(=C\c2cccnc2)C1=O)c1cccc(OC(F)F)c1`, the inhibition is 7.53%.

Consider `COc1ccccc1Cc1c(-c2ccc(F)cc2)nc2ccc(C)cn12`, for which the inhibition was -18.1%.

In the case of `COc1ccc(Cl)cc1N(CC(=O)N/N=C/c1ccc(OCC(N)=O)cc1)S(C)(=O)=O`, the inhibition is 6.35%.

Turning to `CC(=O)Nc1cccc(NC(=O)c2ccc3c(c2)CCN3S(C)(=O)=O)c1`, the inhibition is 50% (active).

With `Cc1ccc2nc(-c3ccncc3)cc(C(=O)Nc3ccc(OC(F)F)cc3)c2c1`, the inhibition was -4.36%.

Consider `FC(F)Oc1ccc(NC(=S)NCc2ccco2)cc1Cl`, for which the inhibition is 36.8%.

As to `CC(C)(C)c1ccc(CN2C(=O)c3ccccc3S2(=O)=O)cc1`, the inhibition is 8.91%.

As to `COCCNC(=O)CCCN1C(=O)c2ccccc2Sc2ncccc21`, the inhibition was -9.71%.

Regarding `OC(CCl)CCl`, the inhibition was -9.09%.

With `c1ccc2c(c1)OCC(CNc1ncnc3nc[nH]c13)O2` (stereo unspecified), the inhibition is 105% (active).

In the case of `CSc1ccc(/C=N/NC(=O)c2cccc(Cl)c2)cc1`, the inhibition was 8.63%.

As for `S=C(NCCCc1cnc[nH]1)NCCCN(Cc1ccc(Cl)c(Cl)c1)c1ccc(Br)cn1`, the inhibition is 51.9% (active).

`CCOc1cc(N2CCOCC2)c(OCC)cc1NC(=O)COc1cccc2cccnc12`: the inhibition is 56.4% (active).

As to `CCCNC(=O)C[C@@H]1CC[C@@H]2[C@H](COC[C@H](O)CN2C(=O)c2cc(Cl)cc(Cl)c2)O1`, the inhibition was -27.3%.

Consider `O=c1c2cc(-c3ccccc3)sc2nc2n1N=C(c1cccs1)CS2`, for which the inhibition is -11.2%.

For the molecule `O=C(NN1C(=O)C2C3C=CC(C4CC34)C2C1=O)c1ccc(Cl)cc1` (stereo unspecified), the inhibition is 1.86%.

Regarding `Cc1ccc(C(=O)Nc2ccc(C)c(S(=O)(=O)N(C)C)c2)s1`, the inhibition was 11.3%.

`CCOc1ccccc1N1CN(Cc2ccccc2)CNC1=S`: the inhibition is -9.06%.

For `O=C(NC1CCCC1)C1c2ccccc2OCC(=O)N1CC(F)(F)F` (stereo unspecified), the inhibition was 4.73%.

`CC(C)C(=O)Nc1ccc2c3c(cccc13)CC2`: the inhibition was -5.92%.

As to `Cc1ccc(S(=O)(=O)N(c2cccc(C)c2)C2CCS(=O)(=O)C2)cc1` (stereo unspecified), the inhibition was -4.68%.

With `CC(C)N1C(=O)c2ccccc2NC(=O)C1C(=O)NCc1cccs1` (stereo unspecified), the inhibition is -8.37%.

In the case of `COCCn1c(=NC(=O)c2ccccc2[N+](=O)[O-])sc2cc(S(C)(=O)=O)ccc21`, the inhibition was -0.74%.

Turning to `O=C(N/N=C/c1ccc(OCC2COCCO2)cc1)c1ccc(Br)cc1` (stereo unspecified), the inhibition was 18.2%.

As to `Clc1ccc(Nc2ncnc3c2nnn3Cc2ccccc2)cc1`, the inhibition is 59.2% (active).

For the molecule `CN1CCN(C(=O)C2=C[C@H](c3ccc4c(c3)OCO4)C[C@H](OCc3ccc(CO)cc3)O2)CC1`, the inhibition was 18.1%.

Take `COc1cccc(NC(=O)COC(=O)/C=C/c2ccco2)c1`: the inhibition was -14.3%.

Take `CC(C)N(C)C(=O)CCc1nnc(CCc2c[nH]c3ccccc23)o1`: the inhibition is -0.9%.

Turning to `COc1ccccc1C(=O)Nc1ccc(C)c(S(=O)(=O)N2CCCCC2)c1`, the inhibition was 35.1%.

For `CCCNC(=O)C1CC(=O)N(c2ccc(OCC(=O)Nc3cccc(C)c3C)cc2)C1` (stereo unspecified), the inhibition was -17.9%.

For the molecule `COc1ccc(C(C(=O)Nc2c(C)cccc2C)N2CCN(c3ccc(C)cc3)CC2)cc1` (stereo unspecified), the inhibition is -16.4%.

Turning to `COCCn1c(C)cc(C(=O)CSc2nnc(C3CC3)n2C2CC2)c1C`, the inhibition is 10.2%.

Turning to `COc1ccc(N2c3ccccc3CN(Cc3ccccc3)[C@@H](C)[C@H]2Cc2ccc(-c3ccccc3)cc2)cc1`, the inhibition was -11.9%.

Regarding `Cc1cc(C)n2c(Nc3c(C)cccc3C)c(CCc3ccccc3)nc2n1`, the inhibition was 5.85%.

On to `C[N+](C)(C)CCNC(=O)c1cc[n+](Cc2ccccc2)c(/C=N/O)c1`, for which the inhibition is 5.47%.

As for `COc1ccc(-c2cc3nc(C)c(CCC(=O)NC(C)CCc4ccco4)c(C)n3n2)c(OC)c1` (stereo unspecified), the inhibition was 8.4%.

In the case of `Brc1ccc(-c2csc(N/N=C/c3cccnc3)n2)cc1`, the inhibition is 15.8%.

With `O=C(COc1ccc(Cl)cc1)Nc1ccccc1CO`, the inhibition is 4.17%.

As for `CCOC(=O)N1C(=O)C[C@](Sc2ccc(C)cc2)(C(=O)OC)[C@H]1c1ccccc1`, the inhibition is 6.96%.

As to `CSCCC(NC(=O)COc1ccccc1)C(=O)OCCOc1ccc(Br)cc1` (stereo unspecified), the inhibition is 55.7% (active).

As to `COc1ccc(CNC(=O)COc2ccccc2C(=O)c2cnn(-c3ccccc3)c2)cc1OC`, the inhibition is 54% (active).

Consider `Cc1ccccc1CN1CCC(C(=O)Nc2ccc(Oc3cccnc3)cc2)CC1`, for which the inhibition is -4.26%.

Consider `NC(=O)COc1ccc(/C=N/NC(=O)C2CCCN2S(=O)(=O)c2ccc(Cl)cc2)cc1` (stereo unspecified), for which the inhibition is 15.8%.

Turning to `CC(C)(CCl)C(=O)Nc1ccc(Sc2ccc(F)cc2)cc1`, the inhibition is 57.9% (active).

For the molecule `CCCCNc1ccc(C(=O)Nc2cccc(C)n2)cc1[N+](=O)[O-]`, the inhibition is 24.1%.

Turning to `CC(C)(C)OC(=O)NCCCCCNC(=O)c1nc[nH]c1C(=O)NCc1ccccc1`, the inhibition was 60% (active).
